Tests used:
[1] = folding enthalpy; higher = less favourable; fluorescence melt of hairpins on a sequencing array, two-state fit; conditions: sodium 0.088 M
Procedure, shortened: (§1)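 Bootstrapped two-state fits yielded melting temperature and folding enthalpy for library hairpins. Cy3 fluorescence, with annealed Cy3 and quencher oligos, was imaged on a sequenced MiSeq flow cell in 50 mM Na-HEPES pH 8.0, 25 mM NaCl in 2.5 °C steps up to 60 °C, and normalised to pre-quench Cy3 and to control constructs. Four replicates were combined by inverse variance, and fitted temperatures were raised by 9.35 °C to match UV melts.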

[2] = melting temperature; fluorescence melt of hairpins on a sequencing array, two-state fit, raised by 9.35 °C to match UV melts; conditions: sodium 0.088 M
Procedure, shortened: as §1

GATCCAGTCCTGGATC ((((((....))))))
folding enthalpy [1]: -44.6 kcal/mol | Tm [2]: 56.5 °C

GATCCCTTAAGGGATC ((((((....))))))
folding enthalpy [1]: -39.4 kcal/mol | Tm [2]: 65.6 °C

GAGTTGGGAAACTAGCTC (((.(.(....).).)))
folding enthalpy [1]: -15 kcal/mol | Tm [2]: 29 °C

GTGCGTGGAAACACGTGC (..((((....))))..)
folding enthalpy [1]: -18.4 kcal/mol | Tm [2]: 51.5 °C

GATCACGGGTGTGATC ((((((....))))))
folding enthalpy [1]: -36.9 kcal/mol | Tm [2]: 58.8 °C

GCAATCGAAAGATCGTGC ((((((....)))..)))
folding enthalpy [1]: -16.1 kcal/mol | Tm [2]: 28 °C

GATCTCAAGGGAGATC ((((((....))))))
folding enthalpy [1]: -28.6 kcal/mol | Tm [2]: 50.8 °C

GATCTTTCAGAAGATC ((((((....))))))
folding enthalpy [1]: -34.1 kcal/mol | Tm [2]: 44.3 °C

GATCCTCGGAAGGATC ((((((....))))))
folding enthalpy [1]: -34.4 kcal/mol | Tm [2]: 50.2 °C

GCTCAGCGAAAGCTCCGC ((..(((....)))..))
folding enthalpy [1]: -8.07 kcal/mol | Tm [2]: 22.4 °C

GAGGAGCGAAAGCTTCTC (((.(((....))).)))
folding enthalpy [1]: -33.2 kcal/mol | Tm [2]: 57.2 °C

GATCTACCTATAGATC ((((((....))))))
folding enthalpy [1]: -35 kcal/mol | Tm [2]: 40.5 °C

GCTGGGCCGAAAGGCAGC (((..(((....))))))
folding enthalpy [1]: -13.3 kcal/mol | Tm [2]: 48.5 °C

GTGCTGGGAAACCGGTAC ((.(.((....)).).))
folding enthalpy [1]: -33.1 kcal/mol | Tm [2]: 42.1 °C

GATCAATTGATTGATC ((((((....))))))
folding enthalpy [1]: -36.5 kcal/mol | Tm [2]: 47.2 °C

GCGTCCGAAAGGAACGC ((((((....))).)))
folding enthalpy [1]: -35.7 kcal/mol | Tm [2]: 64.9 °C

GTCGTTGGAAACAACAAC ((.((((....)))).))
folding enthalpy [1]: -17.7 kcal/mol | Tm [2]: 34.8 °C

GTATCCCCGAAAGGGTAC (((..(((....))))))
folding enthalpy [1]: -14.8 kcal/mol | Tm [2]: 35.5 °C

GACTGGGAAACCAGTC ((((((....))))))
folding enthalpy [1]: -35.1 kcal/mol | Tm [2]: 60.1 °C

GATCGGGATACCGATC ((((((....))))))
folding enthalpy [1]: -45.8 kcal/mol | Tm [2]: 65.7 °C

GTGAAAGGAAACCTTCAC (((((.(....).)))))
folding enthalpy [1]: -27 kcal/mol | Tm [2]: 36.5 °C

GCTTCGCGAAAGCCGAGC (((..((....))..)))
folding enthalpy [1]: -18.5 kcal/mol | Tm [2]: 41.7 °C

GATCGAGACTTCGATC ((((((....))))))
folding enthalpy [1]: -43.3 kcal/mol | Tm [2]: 57.2 °C

GATCCCAGCAGGGATC ((((((....))))))
folding enthalpy [1]: -34.6 kcal/mol | Tm [2]: 66.3 °C

GCGCAGCGAAAGCTAGGC ((..(((....)))..))
folding enthalpy [1]: -5.67 kcal/mol | Tm [2]: 39.7 °C

GCCGTTGGAAACGACGGC (((((.(....).)))))
folding enthalpy [1]: -38 kcal/mol | Tm [2]: 66.1 °C

GACTCGGGAAACCGAGCC (.(((((....))))).)
folding enthalpy [1]: -17 kcal/mol | Tm [2]: 47.8 °C

GGCCAGAAATGGCC (((((....)))))
folding enthalpy [1]: -29 kcal/mol | Tm [2]: 67.5 °C

GCTTAGGCGAAAGCCAGC (((..(((....))))))
folding enthalpy [1]: -15.1 kcal/mol | Tm [2]: 44.4 °C

GGAGGGGGAAACCTCTCC ((((.((....)).))))
folding enthalpy [1]: -35.8 kcal/mol | Tm [2]: 51.3 °C

GCTGCATCGAAAGATAGC (((..(((....))))))
folding enthalpy [1]: -17 kcal/mol | Tm [2]: 35.6 °C

GATCATTATCATGATC ((((((....))))))
folding enthalpy [1]: -38.9 kcal/mol | Tm [2]: 45.8 °C

CGGTGACGGAAACGTCCG (((..(((....))))))
folding enthalpy [1]: -12 kcal/mol | Tm [2]: 44.3 °C

GACCATGGAAACATGGCC (.(((((....))))).)
folding enthalpy [1]: -15.2 kcal/mol | Tm [2]: 46 °C

GGAGTCGAAAGACGTTCC ((((((....)))..)))
folding enthalpy [1]: -11.3 kcal/mol | Tm [2]: 37.6 °C

GTGCGCGGAAACGCACAC (((.(((....))).)))
folding enthalpy [1]: -19.2 kcal/mol | Tm [2]: 65.5 °C

GATTTCGGAAACGAAGTC ((.((((....)))).))
folding enthalpy [1]: -23.8 kcal/mol | Tm [2]: 39.3 °C

GCTAGGCGAAAGCCCGGC ((..(((....)))..))
folding enthalpy [1]: -16.9 kcal/mol | Tm [2]: 45.6 °C

GCGATATCTCGC ((((....))))
folding enthalpy [1]: -20.5 kcal/mol | Tm [2]: 48.5 °C

GATCGACAGATCGATC ((((((....))))))
folding enthalpy [1]: -16.1 kcal/mol | Tm [2]: 54.8 °C

GGTGCAGGAAACTGCGTC (..((((....))))..)
folding enthalpy [1]: -10.3 kcal/mol | Tm [2]: 35.6 °C

GCGTCCGAAAGGATTCGC ((((((....)))..)))
folding enthalpy [1]: -26.9 kcal/mol | Tm [2]: 47.1 °C

GATAGCGGAAACGCTACC (.(((((....))))).)
folding enthalpy [1]: -12.1 kcal/mol | Tm [2]: 40.4 °C

GCCATGCGAAAGCAATGC ((..(((....)))..))
folding enthalpy [1]: -12.6 kcal/mol | Tm [2]: 41.3 °C

GCGTTGCGAAAGCATGGC ((..(((....)))..))
folding enthalpy [1]: -18.9 kcal/mol | Tm [2]: 42.9 °C

GGCTTCGAAAGAATGGCC ((((((....)))..)))
folding enthalpy [1]: -25.2 kcal/mol | Tm [2]: 42.2 °C

GATGCTGGAAACGGCATC (((((.(....).)))))
folding enthalpy [1]: -44.1 kcal/mol | Tm [2]: 54.3 °C

GCTCTGCGAAAGCACGGC ((..(((....)))..))
folding enthalpy [1]: -14.6 kcal/mol | Tm [2]: 39.7 °C

GCATCGCGAAAGCTTTGC (((..((....))..)))
folding enthalpy [1]: -18.6 kcal/mol | Tm [2]: 41.2 °C

GGTTACACGAAAGTGACC (((..(((....))))))
folding enthalpy [1]: -16.6 kcal/mol | Tm [2]: 35.5 °C

GATACCGGAAACGGTACC (.(((((....))))).)
folding enthalpy [1]: -13.6 kcal/mol | Tm [2]: 38.8 °C

GATCCGGATCCGGATC ((((((....))))))
folding enthalpy [1]: -51.4 kcal/mol | Tm [2]: 61.3 °C

GGAAATGGAAACACTTCC ((((.((....)).))))
folding enthalpy [1]: -31.5 kcal/mol | Tm [2]: 30.2 °C

GTTCCGGGAAACCGGAAC (((((((....)))))))
folding enthalpy [1]: -30.1 kcal/mol | Tm [2]: 68.7 °C

GTAACGGGAAACCGTTAC (((((((....)))))))
folding enthalpy [1]: -49.6 kcal/mol | Tm [2]: 60.5 °C

GGACAGCCGAAAGGCTCC (((..(((....))))))
folding enthalpy [1]: -7.98 kcal/mol | Tm [2]: 31.2 °C

GCCTCTGCGAAAGCAGGC (((..(((....))))))
folding enthalpy [1]: -8.17 kcal/mol | Tm [2]: 50 °C

GATCGATGAATCGATC ((((((....))))))
folding enthalpy [1]: -41.1 kcal/mol | Tm [2]: 55.1 °C

GATCTAGCCCTAGATC ((((((....))))))
folding enthalpy [1]: -37 kcal/mol | Tm [2]: 45.6 °C

GTCAATCGAAAGATCGAC (((.(((....))).)))
folding enthalpy [1]: -29 kcal/mol | Tm [2]: 41.2 °C

GTTGTAGGAAACCACAAC (((((.(....).)))))
folding enthalpy [1]: -32.5 kcal/mol | Tm [2]: 39.9 °C

GTGTAGCGAAAGCTCCAC (((.(((....))).)))
folding enthalpy [1]: -31.7 kcal/mol | Tm [2]: 48 °C

GCTCCAGGAAACCGGAGC (((((.(....).)))))
folding enthalpy [1]: -40.5 kcal/mol | Tm [2]: 54.3 °C

GTCGCCGAAAGGCAGAC ((((((....))).)))
folding enthalpy [1]: -17.7 kcal/mol | Tm [2]: 61.7 °C

GATCTAGTTATAGATC ((((((....))))))
folding enthalpy [1]: -33.8 kcal/mol | Tm [2]: 48.9 °C

GCGAGACCGAAAGGTCGC (((..(((....))))))
folding enthalpy [1]: -10.3 kcal/mol | Tm [2]: 59.1 °C

GATCCAATGGTGGATC ((((((....))))))
folding enthalpy [1]: -29.4 kcal/mol | Tm [2]: 48.3 °C

GGAGTCGAAAGACCGTCC ((((((....)))..)))
folding enthalpy [1]: -12.7 kcal/mol | Tm [2]: 32.2 °C

GATCGTTGAACGATC ((((((...))))))
folding enthalpy [1]: -32.2 kcal/mol | Tm [2]: 53.6 °C

GATCGCTAACGCGATC ((((((....))))))
folding enthalpy [1]: -35.7 kcal/mol | Tm [2]: 66.5 °C

GCGGTTATCCGC ((((....))))
folding enthalpy [1]: -30 kcal/mol | Tm [2]: 59 °C

GCCGAGCGAAAGCTTCGC ((..(((....)))..))
folding enthalpy [1]: -11.3 kcal/mol | Tm [2]: 49.2 °C

GCGAGACGTCGC ((((....))))
folding enthalpy [1]: -8.79 kcal/mol | Tm [2]: 52.9 °C

GATCGTACTTACGATC ((((((....))))))
folding enthalpy [1]: -39.8 kcal/mol | Tm [2]: 55.3 °C

GGTTGCGAAAGCATGACC ((((((....)))..)))
folding enthalpy [1]: -15.7 kcal/mol | Tm [2]: 40.2 °C

GCAGACCGAAAGGTGTGC (((.(((....))).)))
folding enthalpy [1]: -35.8 kcal/mol | Tm [2]: 63 °C

GCATCCGAAAGGATATGC ((((((....)))..)))
folding enthalpy [1]: -15.7 kcal/mol | Tm [2]: 47.6 °C

GATCCACTATGGATC ((((((...))))))
folding enthalpy [1]: -30.6 kcal/mol | Tm [2]: 52.7 °C

GTCCCCGAAAGGGTAGAC ((((((....)))..)))
folding enthalpy [1]: -16.1 kcal/mol | Tm [2]: 40.6 °C

GATCCTGGAAACAGGACC (.(((((....))))).)
folding enthalpy [1]: -14.4 kcal/mol | Tm [2]: 40.1 °C

GGCCCTGGAAACGGGGCC (((((.(....).)))))
folding enthalpy [1]: -31.4 kcal/mol | Tm [2]: 67.5 °C

GCAGCGGGAAACCGTTGC (((.(((....))).)))
folding enthalpy [1]: -39.4 kcal/mol | Tm [2]: 57.9 °C

GATCAGCGGCCTGATC ((((((....))))))
folding enthalpy [1]: -36.9 kcal/mol | Tm [2]: 49.8 °C

GACTAAGGAAACTTAGCC (.(((((....))))).)
folding enthalpy [1]: -20.4 kcal/mol | Tm [2]: 31.3 °C

GCTAGGTCGAAAGACAGC (((..(((....))))))
folding enthalpy [1]: -18.1 kcal/mol | Tm [2]: 39.6 °C

GCGTCACCACGC ((((....))))
folding enthalpy [1]: -22.7 kcal/mol | Tm [2]: 53 °C

GGGCCCGAAAGGGTGCCC ((((((....)))..)))
folding enthalpy [1]: -15.7 kcal/mol | Tm [2]: 60.2 °C

GCTTCGCGAAAGCCAAGC ((((.((....)).))))
folding enthalpy [1]: -18.2 kcal/mol | Tm [2]: 50.3 °C

GTAAGCGAAAGCTTGTAC ((((((....)))..)))
folding enthalpy [1]: -11.7 kcal/mol | Tm [2]: 32.3 °C

GACCTCGGAAACGGGGTC ((((.((....)).))))
folding enthalpy [1]: -46.4 kcal/mol | Tm [2]: 55.9 °C

GAAATCGAAAGATTTC ((((((....))))))
folding enthalpy [1]: -32.5 kcal/mol | Tm [2]: 55.9 °C

GAGGTTGGAAACAACTTC ((.((((....)))).))
folding enthalpy [1]: -24 kcal/mol | Tm [2]: 43.4 °C

From the array DNA melting data of Ke et al. (doi:10.1101/2024.01.08.574731)
